The entries come from a sample that favours hits as a whole.
bCat KO growth = primary screen for growth suppressors in beta-catenin knockout HCT116 cells (colon tumor, human) | HCT116 beta-catenin knockout viability, CellTiter-Glo, 60 h; stronger effect = lower value | viability, % at 10 µM | 140,000 compounds, 1.5% hits;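 active means viability at or under a set limit, the compound median less 4 SD, cut at about 6% in these data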;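 further: 0% = Hyamine 1622 control at 20 µM and 100% = untreated cell control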
H69AR inhibit = proliferation blockers of H69AR lung cancer cells, primary screen, cell-based, human, 86K library. H69AR lung tumor viability, ATP luminescence, 72 h; stronger effect = lower value. viability, % at 10 µM. 85,000 compounds, 6% hits;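 active means viability at or below 40%; inactive means viability above 40%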;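 further: multidrug resistant small cell line overexpressing MRP-1 efflux transporter; 100% = mean luminescence of untreated control wells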
HCT116 PTEN-null = growth suppression of PTEN-null HCT116, primary screen, cell-based, CellTiter-Glo. HCT116 PTEN-null viability, 60 h; stronger effect = lower value. viability, % at 10 µM. 140,000 compounds, 1.2% hits;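 active means viability at or below a set limit, 4 SD under the median of all tested compounds, cut at about 3.7% in these data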;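 further: PTEN knockout HCT116 line with beta catenin targeted HCT116 as companion control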
Fibroblast inh = antiproliferative effect on LL 47 fibroblasts – human, LL 47 cells, CellTiter-Glo luminescence, primary screen | 85,000 compounds, 1.1% hits | LL 47 human lung fibroblast viability, ATP luminescence; stronger effect = lower value | viability, % at 10 µM | AID 719, 2007;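 active means viability at or below 50% in the single dose screen; inactive means viability above 50%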;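 further: compound exposure lasted 72 h before the ATP readout; 100% = median luminescence of untreated cell-only wells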
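Test system: LL 47 human lung fibroblasts; Quantity: 1,150 cells/well; Buffer or medium: IMEM plus 15% FBS; Dosing: tenfold compound dosing solution, DMSO at 0.1%; Timing: overnight cell rest, 72 h compound treatment at 37 °C; Detection: ATP-based CellTiter-Glo luminescent readout; Read-out basis: viability percentage against median untreated-cell control; Controls: cell-only wells, no compound.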
Pyk2 oligo antag = antagonists of Pyk2 self-association, primary screen, Q293 cells, FERM NanoBiT luminescence, HTS | z-score (the deposit names both 25 µM and 10 µM) | Protein-tyrosine kinase 2-beta (Homo sapiens), Q14289 | stronger effect = lower value | 99,000 compounds, 0.83% hits;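 active means Z-score of -3 or lower, scaled per plate to the spread of control and sample wells; inactive means z-score above -3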;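 further: negative z-score means lost luminescence so less FERM oligomerization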
Target sequence (Q14289 whole entry, looked up): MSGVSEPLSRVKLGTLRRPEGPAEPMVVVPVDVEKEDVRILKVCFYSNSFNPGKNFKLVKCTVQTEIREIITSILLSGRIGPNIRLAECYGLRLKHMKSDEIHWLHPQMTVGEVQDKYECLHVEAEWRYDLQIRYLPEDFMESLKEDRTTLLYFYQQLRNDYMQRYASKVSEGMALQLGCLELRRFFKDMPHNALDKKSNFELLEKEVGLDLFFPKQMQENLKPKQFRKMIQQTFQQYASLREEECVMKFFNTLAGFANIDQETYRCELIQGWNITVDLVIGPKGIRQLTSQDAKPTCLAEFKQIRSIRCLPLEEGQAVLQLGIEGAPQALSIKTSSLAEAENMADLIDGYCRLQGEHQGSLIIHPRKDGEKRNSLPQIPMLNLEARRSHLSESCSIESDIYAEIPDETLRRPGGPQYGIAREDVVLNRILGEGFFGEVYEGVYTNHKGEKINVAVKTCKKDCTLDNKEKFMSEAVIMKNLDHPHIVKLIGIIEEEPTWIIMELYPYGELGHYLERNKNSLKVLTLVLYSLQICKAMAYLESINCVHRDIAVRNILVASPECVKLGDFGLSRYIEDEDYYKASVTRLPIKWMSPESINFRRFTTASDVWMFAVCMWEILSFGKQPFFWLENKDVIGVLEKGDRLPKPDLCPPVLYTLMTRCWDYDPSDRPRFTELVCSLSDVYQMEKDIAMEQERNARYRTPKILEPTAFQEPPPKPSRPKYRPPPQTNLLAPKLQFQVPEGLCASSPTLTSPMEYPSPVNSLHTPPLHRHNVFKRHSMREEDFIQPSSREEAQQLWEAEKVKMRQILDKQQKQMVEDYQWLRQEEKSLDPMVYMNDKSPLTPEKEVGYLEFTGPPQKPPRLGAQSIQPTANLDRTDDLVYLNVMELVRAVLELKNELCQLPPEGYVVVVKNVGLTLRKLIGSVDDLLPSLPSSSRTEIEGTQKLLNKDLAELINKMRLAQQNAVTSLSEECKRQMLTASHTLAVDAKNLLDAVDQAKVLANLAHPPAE
HUVEC inhibit = inhibitors of HUVEC proliferation, primary screen, cell-based, 384-well; CellTiter-Glo luminescence, 72 h; stronger effect = lower value; viability, % at 10 µM (by protocol); 86,000 compounds, 1.1% hits; AID 648, 2007;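 active means viability at or below 30%; inactive means viability above 30%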;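 further: 100% = median luminescence of DMSO-only cell control wells on each plate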
An asterisk follows results filed as active; x = no result given.

SMILES	bCat KO growth	H69AR inhibit	HCT116 PTEN-null	Fibroblast inh	Pyk2 oligo antag	HUVEC inhibit
Nc1ccn([C@@H]2O[C@H](CO)[C@@H](O)[C@@H]2O)c(=O)n1	34	x	26	x	x	x
Cc1cccc(-c2c3c(=O)n(C)c(=O)n(C)c3c3nnc4ccccc4n23)c1	x	x	x	x	0.39	x
O=C(/C=C/c1ccccc1)NC(=S)NNC(=O)c1cccnc1	74	x	72	x	2.1	x
CCOC(=O)c1cnn(-c2nc3sc4c(c3c(=O)[nH]2)CCCC4)c1N	x	30*	x	45*	x	37
C=CCn1c(SCC(=O)NCc2ccc3c(c2)OCO3)nc2scc(-c3ccccc3)c2c1=O	78	66	79	102	-2.5	83
Clc1ccc(Cl)c(OCCCCNCc2ccccc2)c1	61	x	63	x	x	x
CCc1ccc(C(=O)/C=C/c2ccc([N+](=O)[O-])o2)cc1	1.9*	2.6*	1.5*	15*	-0.94	21*
Cc1ccc2[nH]c(O)c(N=NC(=O)C(C)n3cnc4ccccc4c3=O)c2c1 (stereo not given)	88	x	87	x	x	x
O=C(C1CCCCC1)N1CCC(c2nc3c(nnn3Cc3c(F)cccc3Cl)c(=O)[nH]2)CC1	75	67	71	90	0.68	79
Nc1nnnn1/N=C/C(Br)=C/c1ccccc1	7	0.9*	3.2*	x	0.54	89
COc1ccc(-n2c(=S)[nH]c3cc(C(=O)NCCCN4CCCC4=O)ccc3c2=O)c(OC)c1	101	86	91	99	-0.5	93
CCCCNC(=S)N/N=C/c1ccc(OCC(=O)Nc2c(C)cc(C)cc2C)c(OC)c1	76	x	88	x	x	x
Cc1ccc(C(=O)CC(=O)c2cc(Cl)ccc2O)cc1	66	5.2*	64	30*	0.61	9.4*
COc1c([N+](=O)[O-])c(=O)n(-c2ccccc2)c2ccccc12	80	x	95	x	x	x
Cc1nn(-c2ccccc2)c2sc(C(=O)OCN3C(=O)c4ccccc4C3=O)cc12	x	56	x	97	x	61
Cc1nnc(C)c2c(C)n(C(c3ccccc3)c3ccccc3)c(C)c12	71	26*	64	106	0.25	77
O=C(Nc1nnc(-c2ccco2)s1)C1CCCCC1	97	114	89	106	-0.97	103
CC1CCCN(C(=S)Nc2ccc3nc4n(c(=O)c3c2)CCCCC4)C1 (stereo not given)	78	x	85	x	x	x
CCN(c1cccc(C)c1)S(=O)(=O)c1ccc2c(c1)CCN2C(C)=O	40	29*	35	70	-0.42	71
O=C1CN(c2nc(-c3ccccc3)c3cc(Cl)ccc3n2)c2ccccc2N1	51	x	49	x	x	x
CNC(CC(=O)c1ccc([N+](=O)[O-])cc1)C(Cl)(Cl)Cl (stereo not given)	2.6*	x	3.4*	x	x	x
CN(C)CCCN(C(=O)CCc1ccccc1)c1nc2ccc(Cl)cc2s1	1.5*	x	1.7*	x	x	x
CC1=C(C#N)C2C(/C1=N/O)C2(C)C (stereo not given)	92	97	96	92	1.2	100
Cc1ccc(Cl)cc1N1CCN(C(=O)c2cc3c(=O)[nH]c4ccccc4c3n2C)CC1	5.6*	x	6	x	x	x
Cc1cccc(N2CCN(C(=O)c3cc4n(n3)C(C(F)(F)F)CC(c3ccco3)N4)CC2)c1C (stereo not given)	2.2*	x	3.5*	x	-1.3	x
SMILES	bCat KO growth	H69AR inhibit	HCT116 PTEN-null	Fibroblast inh	Pyk2 oligo antag	HUVEC inhibit
COc1ccc(Br)cc1CNc1ccc(O)cc1	83	36*	66	100	0.25	88
CCn1c(SCC(=O)c2ccccc2)nnc1-c1cccs1	85	92	91	104	-0.32	94
N#C/C(=C\c1ccc(N2CCOCC2)o1)c1ccccc1	57	x	65	x	-0.5	x
CC(C)CC(=O)O/N=C1\C(=O)N(Cc2ccc(Cl)cc2)c2ccc([N+](=O)[O-])cc21	65	x	64	x	x	x
C=CCNc1nc(-c2ccccn2)nnc1-c1ccccc1	14	40	15	14*	-0.46	12*
Oc1ccccc1-c1nc(NCc2ccco2)c2ccccc2n1	38	36*	35	74	-1.2	47
Cc1ccc(OC2=NS(=O)(=O)c3ccccc32)cc1	103	31*	103	102	0.63	80
Cc1cccc2c1[nH]c1nc(N/N=C\c3ccco3)nnc12	99	x	110	x	x	x
CCn1cc([N+](=O)[O-])c(C(=O)N2N=C(c3cccc4ccccc34)CC2c2ccccc2O)n1 (stereo not given)	3.4*	79	7	88	-1.5	78
COCCn1nnnc1C(C(C)C)N(Cc1ccccc1)Cc1cc2cc(OC)ccc2[nH]c1=O (stereo not given)	57	4.8*	44	89	-0.53	71
CC(CCc1ccccc1)NC(=O)COc1ccc(S(=O)(=O)N2CCOCC2)cc1[N+](=O)[O-] (stereo not given)	72	x	74	x	x	x
CCCCNC(=O)Nc1cc(C(=O)OC)ccc1Cl	102	81	102	103	-0.73	110
O=c1[nH]c(=O)n([C@H]2C[C@H](O)[C@@H](CO)O2)cc1F	45	15*	36	80	x	62
CCCCSc1nc(N)c(C#N)c(-c2cccs2)c1C#N	74	92	73	80	-3.8*	92
NC(=O)SCC(=O)Nc1cccc(Cl)c1	81	40	84	104	-0.26	97
CC(C)Nc1nc(NC(C)C)nc(N(C#N)CCOc2ccc(Cl)cc2Cl)n1	65	28*	60	84	-2.5	87
Cc1ccc(Nc2nc(N3CCOCC3)nc(N3CCOCC3)n2)cc1	55	x	58	x	-0.36	x
O=C(Nc1ncnc2sc3c(c12)CCCCC3)c1ccc(F)cc1	55	40*	57	74	-0.41	81
COc1ccc(CN2C(=O)CN=C2Nc2cc(C)ccc2C)cc1	98	40*	91	95	-0.4	79
Cc1cc(C)nc(SCc2ccc(C(=O)NNC(=O)Nc3cccc(Cl)c3)cc2)n1	76	x	67	x	x	x
Cc1ccc(S(=O)(=O)c2c(C)nn(C(C)(C)C)c2OC(=O)c2cccs2)cc1	78	110	74	101	-2.2	12*
COc1ccc(C2NC(C(=O)O)Cc3c2[nH]c2ccccc32)cc1OC (stereo not given)	93	83	92	92	-0.78	89
CCCC(=O)Nc1nc2ccc(S(=O)(=O)N3CCCCC3)cc2s1	33	20*	32	48*	x	54
COc1cc(C(=O)OCC(=O)c2cc(C)n(C)c2C)cc(NC(=O)c2ccco2)c1OC	87	11*	88	84	-0.34	27*
